Assay results as given in ChEMBL document CHEMBL3272181, “Design of substrate-site-directed irreversible inhibitors of adenosine 5'-phosphate aminohydrolase. Effect of substrate substituents on affinity for the substrate site” (J Med Chem, 1976).
Values belong to the compound of their own block, whether it stands above or below them.

Legend:
[1] = Non-linear competitive inhibition of rabbit muscle AMP aminohydrolase using AMP as substrate at 23 uM by Lineweaver-Burk plot analysis; type: tissue-based, Oryctolagus cuniculus, Muscle tissue
Summary of the method: (§1)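 Rabbit-muscle AMP aminohydrolase (Grade IV), diluted into 1 M KCl before use. Assayed at 22° in 0.01 M citrate buffer pH 6.5 with 25 mM KCl, following the fall in absorbance at 265 nm (Δε 8400, except 8-bromo-AMP). Initial velocities were linear and proportional to enzyme. At least four substrate and two inhibitor levels were used; parameters came from Lineweaver-Burk plots.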

Oryctolagus cuniculus [2] = organism: Oryctolagus cuniculus; assay: Activity at rabbit muscle AMP aminohydrolase after 48 hrs by Lineweaver-Burk plot analysis relative to AMP; type: tissue-based; conditions: Muscle tissue
[3] = Non-linear competitive inhibition of rabbit muscle AMP aminohydrolase using AMP as substrate at 46 uM by Lineweaver-Burk plot analysis; type: tissue-based, Oryctolagus cuniculus, Muscle tissue; summary of the method: as §1
Oryctolagus cuniculus [4] = organism: Oryctolagus cuniculus; assay: Activity at rabbit muscle AMP aminohydrolase after 24 hrs by Lineweaver-Burk plot analysis relative to AMP; type: tissue-based; conditions: Muscle tissue
Oryctolagus cuniculus [5] = organism: Oryctolagus cuniculus; assay: Activity at rabbit muscle AMP aminohydrolase by Lineweaver-Burk plot analysis; type: tissue-based; conditions: Muscle tissue; summary of the method: as §1
[6] = Retardation factor, Rf of the compound in 1:1 2-propanol-0.25 M triethylammonium bicarbonate by paper chromatographic analysis; type: physicochemical
[7] = Retardation factor, Rf of the compound in 5:2:3 1-butanol-acetic acid-water by paper chromatographic analysis; type: physicochemical; conditions: buffer
[8] = Retardation factor, Rf of the compound in 4:1:5 1-butanol-acetic acid-water by paper chromatographic analysis; type: physicochemical; conditions: buffer
[9] = Retardation factor, Rf of the compound in 7:3 1-propanol-water by paper chromatographic analysis; type: physicochemical; conditions: buffer
[10] = Linear competitive inhibition of rabbit muscle AMP aminohydrolase using AMP as substrate at 49 to 99 uM by Lineweaver-Burk plot analysis; type: tissue-based, Oryctolagus cuniculus, Muscle tissue; summary of the method: as §1
[11] = Linear competitive inhibition of rabbit muscle AMP aminohydrolase using AMP as substrate at 12 to 24 uM by Lineweaver-Burk plot analysis; type: tissue-based, Oryctolagus cuniculus, Muscle tissue; summary of the method: as §1
[12] = Linear noncompetitive inhibition of rabbit muscle AMP aminohydrolase using AMP as substrate at 19 to 38 uM by Lineweaver-Burk plot analysis; type: tissue-based, Oryctolagus cuniculus, Muscle tissue; summary of the method: as §1
[13] = Linear competitive inhibition of rabbit muscle AMP aminohydrolase using AMP as substrate at 49 to 148 uM by Lineweaver-Burk plot analysis; type: tissue-based, Oryctolagus cuniculus, Muscle tissue; summary of the method: as §1
[14] = Retardation factor, Rf of the compound in 7:3 95% ethanol-1M ammonium acetate at pH 7.5 by paper chromatographic analysis; type: physicochemical
[15] = Retardation factor, Rf of the compound in 7:1:2 2-propanol-concentrated ammonia-water by paper chromatographic analysis; type: physicochemical; conditions: buffer
[16] = Linear competitive inhibition of rabbit muscle AMP aminohydrolase using AMP as substrate at 27 to 54 uM by Lineweaver-Burk plot analysis; type: tissue-based, Oryctolagus cuniculus, Muscle tissue; summary of the method: as §1
[17] = Linear competitive inhibition of rabbit muscle AMP aminohydrolase using AMP as substrate at 11 to 23 uM by Lineweaver-Burk plot analysis; type: tissue-based, Oryctolagus cuniculus, Muscle tissue; summary of the method: as §1
[18] = Stability of the compound assessed as acylase (unknown origin)-mediated amide linkage cleavage at pH 7.6 after 24 hrs by paper electrophoretic analysis; type: ADME; conditions: buffer, pH 7.6, 24 h
Summary of the method: (§2)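 Compounds were incubated at 37° for 24 h in 0.05 M Tris pH 7.6 (2 ml) with one of: acylase 20 mg; pancreatic protease I 20 mg; fungal II 20 mg; papaya III 10 mg; bacterial IV 200 mg; VI 30 mg; VII 30 or 15 mg; X 5 mg; or hog-intestine peptidase 20 mg. Amide cleavage was checked by paper electrophoresis (pH 7.6, 4 kV, 30 min).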

[19] = Stability of the compound assessed as pancreatic protease type 1 (unknown origin)-mediated amide linkage cleavage at pH 7.6 after 24 hrs by paper electrophoretic analysis; type: ADME; conditions: buffer, pH 7.6, 24 h; summary of the method: as §2
[20] = Stability of the compound assessed as bacterial protease type 8-mediated amide linkage cleavage at pH 7.6 after 24 hrs by paper electrophoretic analysis; type: ADME; conditions: bacteria, buffer, pH 7.6, 24 h
[21] = Stability of the compound assessed as bacterial protease type 6-mediated amide linkage cleavage at pH 7.6 after 24 hrs by paper electrophoretic analysis; type: ADME; conditions: bacteria, buffer, pH 7.6, 24 h; summary of the method: as §2
[22] = Stability of the compound assessed as bacterial protease type 7-mediated amide linkage cleavage at pH 7.6 after 24 hrs by paper electrophoretic analysis; type: ADME; conditions: bacteria, buffer, pH 7.6, 24 h; summary of the method: as §2
[23] = Stability of the compound assessed as papaya protease type 3-mediated amide linkage cleavage at pH 7.6 after 24 hrs by paper electrophoretic analysis; type: ADME; conditions: carica papaya, buffer, pH 7.6, 24 h; summary of the method: as §2
[24] = Linear competitive inhibition of rabbit muscle AMP aminohydrolase using AMP as substrate at 26 to 52 uM by Lineweaver-Burk plot analysis; type: tissue-based, Oryctolagus cuniculus, Muscle tissue; summary of the method: as §1
[25] = Stability of the compound assessed as fungal protease type 2-mediated amide linkage cleavage at pH 7.6 after 24 hrs by paper electrophoretic analysis; type: ADME; conditions: fungi, buffer, pH 7.6, 24 h; summary of the method: as §2
[26] = Stability of the compound assessed as bacterial protease type 4-mediated amide linkage cleavage at pH 7.6 after 24 hrs by paper electrophoretic analysis; type: ADME; conditions: bacteria, buffer, pH 7.6, 24 h; summary of the method: as §2
[27] = Stability of the compound assessed as bacterial protease type 10-mediated amide linkage cleavage at pH 7.6 after 24 hrs by paper electrophoretic analysis; type: ADME; conditions: bacteria, buffer, pH 7.6, 24 h; summary of the method: as §2
[28] = Stability of the compound assessed as hog intestinal peptidase-mediated amide linkage cleavage at pH 7.6 after 24 hrs by paper electrophoretic analysis; type: ADME, Sus scrofa; conditions: pig, isolated protein, pH 7.6, 24 h; summary of the method: as §2
[29] = Linear competitive inhibition of rabbit muscle AMP aminohydrolase using AMP as substrate at 14 to 28 uM by Lineweaver-Burk plot analysis; type: tissue-based, Oryctolagus cuniculus, Muscle tissue; summary of the method: as §1
[30] = Linear competitive inhibition of rabbit muscle AMP aminohydrolase using AMP as substrate at 21 to 42 uM by Lineweaver-Burk plot analysis; type: tissue-based, Oryctolagus cuniculus, Muscle tissue; summary of the method: as §1
[31] = Stability of the compound in Tris buffer at pH 8.5 at 22 degC; type: physicochemical
[32] = Linear competitive inhibition of rabbit muscle AMP aminohydrolase using AMP as substrate at 64 to 128 uM by Lineweaver-Burk plot analysis; type: tissue-based, Oryctolagus cuniculus, Muscle tissue; summary of the method: as §1
[33] = Linear competitive inhibition of rabbit muscle AMP aminohydrolase using AMP as substrate at 11 to 22 uM by Lineweaver-Burk plot analysis; type: tissue-based, Oryctolagus cuniculus, Muscle tissue; summary of the method: as §1

Compound: CC(=O)NC[C@@H](OP(=O)(O)O)[C@H]1O[C@@H](n2cnc3c(N)ncnc32)[C@H](O)[C@@H]1O
Ki [1]: 47 µM
Activity (Oryctolagus cuniculus [2]): > 0%
Ki [3]: 30 µM

Compound: CC(=O)O[C@@H]1[C@H](OC(C)=O)[C@@H](COP(=O)(O)O)O[C@H]1n1cnc2c(N)ncnc21
Activity (Oryctolagus cuniculus [4]): 0.07%
Rf [8]: 0.34
Rf [9]: 0.41
Km (Oryctolagus cuniculus [5]): 670 µM
Ki [10]: 105 µM
Rf [7]: 0.56

Compound: CCCOC(=O)NCC(C[C@H]1O[C@@H](n2cnc3c(N)ncnc32)[C@H](O)[C@@H]1O)P(=O)(O)O (stereo partly drawn)
Activity (Oryctolagus cuniculus [4]): 0%
Ki [11]: 14 µM
Rf [6]: 0.81
Rf [7]: 0.55

Compound: CCC(=O)NC[C@@H](OP(=O)(O)O)[C@H]1O[C@@H](n2cnc3c(N)ncnc32)[C@H](O)[C@@H]1O
Activity (Oryctolagus cuniculus [2]): 0%
Ki [12]: 205 µM

Compound: CC1(C)O[C@@H]2[C@H](O1)[C@@H](COP(=O)(O)O)O[C@H]2n1cnc2c(N)ncnc21
Ki [13]: 260 µM
Activity (Oryctolagus cuniculus [4]): 0.5%
Rf [14]: 0.3
Rf [8]: 0.4
Rf [15]: 0.34
Km (Oryctolagus cuniculus [5]): 130 µM
Rf [7]: 0.59

Compound: CC(=O)NC[C@H](OP(=O)(O)O)[C@H]1O[C@@H](n2cnc3c(N)ncnc32)[C@H](O)[C@@H]1O
Ki [17]: 18 µM
Activity (Oryctolagus cuniculus [4]): > 0%

Compound: CCC(=O)NC[C@H](OP(=O)(O)O)[C@H]1O[C@@H](n2cnc3c(N)ncnc32)[C@H](O)[C@@H]1O
Ki [29]: 42 µM

Compound: CC(=O)OC(C[C@H]1O[C@@H](n2cnc3c(N)ncnc32)[C@H](O)[C@@H]1O)P(=O)(O)O (stereo partly drawn)
Activity (Oryctolagus cuniculus [4]): 7.8%
Rf [14]: 0.17
Rf [8]: 0.18
Stability [31]: 16 h
Rf [9]: 0.27
Km (Oryctolagus cuniculus [5]): 120 µM
Ki [32]: 330 µM
Rf [7]: 0.31

Compound: CC(=O)OC(C[C@H]1O[C@@H](n2cnc3c(N)ncnc32)[C@@H]2OC(C)(C)O[C@@H]21)P(=O)(O)O (stereo partly drawn)
Rf [14]: 0.39
Rf [8]: 0.5
Rf [9]: 0.49
Rf [7]: 0.65

Results, then the compound that gave them:

Activity (Oryctolagus cuniculus [4]): 100%
Km (Oryctolagus cuniculus [5]): 600 µM
Vmax (Oryctolagus cuniculus [5]): 294 µmol/min
Compound: Nc1ncnc2c1ncn2[C@@H]1O[C@H](COP(=O)(O)O)[C@@H](O)[C@H]1O

Activity (Oryctolagus cuniculus [4]): 0.65%
Km (Oryctolagus cuniculus [5]): 140 µM
Rf [6]: 0.49
Rf [7]: 0.21
Compound: NCC(C[C@H]1O[C@@H](n2cnc3c(N)ncnc32)[C@H](O)[C@@H]1O)P(=O)(O)O (stereo partly drawn)

Rf [6]: 0.71
Rf [7]: 0.27
Compound: N#CC(C[C@H]1O[C@@H](n2cnc3c(N)ncnc32)[C@H](O)[C@@H]1O)P(=O)(O)O (stereo partly drawn)

Ki [16]: 19 µM
Activity (Oryctolagus cuniculus [4]): 0%
Rf [6]: 0.75
Rf [7]: 0.33
Compound: COC(=O)NCC(C[C@H]1O[C@@H](n2cnc3c(N)ncnc32)[C@H](O)[C@@H]1O)P(=O)(O)O (stereo partly drawn)

Stability [18]: Stable
Stability [19]: Stable
Activity (Oryctolagus cuniculus [4]): 0.61%
Stability [20]: Stable
Stability [21]: Stable
Stability [22]: Stable
Stability [23]: Stable
Ki [24]: 20 µM
Km (Oryctolagus cuniculus [5]): 80 µM
Rf [6]: 0.73
Stability [25]: Stable
Rf [7]: 0.29
Stability [26]: Stable
Stability [27]: Stable
Stability [28]: Stable
Compound: CC(=O)NCC(C[C@H]1O[C@@H](n2cnc3c(N)ncnc32)[C@H](O)[C@@H]1O)P(=O)(O)O (stereo partly drawn)

Stability [18]: Stable
Stability [19]: Stable
Activity (Oryctolagus cuniculus [4]): 0%
Stability [20]: Stable
Stability [21]: Stable
Stability [22]: Stable
Stability [23]: Stable
Rf [6]: 0.83
Stability [25]: Stable
Rf [7]: 0.39
Stability [26]: Stable
Ki [30]: 17 µM
Stability [27]: Stable
Stability [28]: Stable
Compound: CCC(=O)NCC(C[C@H]1O[C@@H](n2cnc3c(N)ncnc32)[C@H](O)[C@@H]1O)P(=O)(O)O (stereo partly drawn)

Activity (Oryctolagus cuniculus [4]): 0%
Ki [33]: 16 µM
Rf [6]: 0.78
Rf [7]: 0.41
Compound: CCOC(=O)NCC(C[C@H]1O[C@@H](n2cnc3c(N)ncnc32)[C@H](O)[C@@H]1O)P(=O)(O)O (stereo partly drawn)
